Test results: ChEMBL document CHEMBL1142577, “Asimitrin and 4-hydroxytrilobin, new bioactive annonaceous acetogenins from the seeds of Asimina triloba possessing a bis-tetrahydrofuran ring” (J Nat Prod, 2005)
In brackets after ≈: the same amount, converted by molar mass.

Legend:
[1] = tested on: Artemia; test: Toxicity in brine shrimp; assay type: organism-based; settings: in vivo
Method in brief: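 Brine shrimp lethality test (BST) on brine shrimp larvae, run routinely on extracts, fractions and isolated compounds, with lethality as the read-out.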

[2] = tested on: A549; test: Cytotoxicity against human A549 cells after 7 days by MTT assay; assay type: functional; settings: A549, 168 h, read-out: ED50 (the source's name)
Method in brief: (§1)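 Seven-day in vitro MTT cytotoxicity test on human tumour lines, run with adriamycin as positive control under standard protocols. Cell line origins: A-549 lung carcinoma, MCF-7 breast carcinoma, HT-29 colon adenocarcinoma, A-498 kidney carcinoma, PC-3 prostate adenocarcinoma, MIA PaCa-2 pancreatic carcinoma.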

[3] = tested on: MCF7; test: Cytotoxicity against human MCF7 cells after 7 days by MTT assay; assay type: functional; settings: MCF7, 168 h, read-out: ED50 (the source's name); method in brief: as §1
[4] = tested on: HT-29; test: Cytotoxicity against human HT-29 cells after 7 days by MTT assay; assay type: functional; method in brief: as §1
[5] = tested on: PC-3; test: Cytotoxicity against human PC-3 cells after 7 days by MTT assay; assay type: functional; method in brief: as §1
[6] = tested on: MIA PaCa-2; test: Cytotoxicity against human MIA PaCa2 cells after 7 days by MTT assay; assay type: functional; method in brief: as §1
[7] = tested on: A498; test: Cytotoxicity against human A-498 cells after 7 days by MTT assay; assay type: functional; settings: A498, 168 h, read-out: ED50 (the source's name); method in brief: as §1

| SMILES | LC50 [1] | EC50 [2] | EC50 [3] | ED50 [4] | ED50 [5] | ED50 [6] | EC50 [7] | EC50 ([4]; Homo sapiens, HT-29, 168 h, read-out: ED50 (the source's name)) | EC50 ([5]; Homo sapiens, PC-3, 168 h, read-out: ED50 (the source's name)) | EC50 ([6]; Homo sapiens, MIA PaCa-2, 168 h, read-out: ED50 (the source's name)) |
| --- | --- | --- | --- | --- | --- | --- | --- | --- | --- | --- |
| CCCCCCCCCC[C@@H](O)[C@H]1CC[C@@H]([C@H]2CC[C@H]([C@H](O)CCCCC(O)CCCCC[C@@H](O)CC3=C[C@H](C)OC3=O)O2)O1 (stereo not given in full) | 7 ×10⁻² ug/ml | 1.54 µg/mL (≈ 2.41 µM) | 3.79 µg/mL (≈ 5.93 µM) | 1.54 ×10⁻⁶ ug/ml | 2.01 ×10⁻⁴ ug/ml | 2.01 ×10⁻⁴ ug/ml | 0.0362 µg/mL (≈ 0.0567 µM) |  |  |  |
| CCCCCCCCCC[C@@H](O)[C@H]1CC[C@H]([C@H]2C[C@@H](O)[C@H]([C@H](O)CCCCCCCCCC[C@@H](O)CC3=C[C@H](C)OC3=O)O2)O1 [ASIMITRIN] | 2.07 ×10⁻² ug/ml | 1.19 µg/mL (≈ 1.86 µM) | 2.12 µg/mL (≈ 3.32 µM) | 1.19 ×10⁻⁴ ug/ml | 1.72 ×10⁻⁶ ug/ml | 2.11 ×10⁻⁴ ug/ml | 0.75 µg/mL (≈ 1.17 µM) |  |  |  |
| COc1cccc2c1C(=O)c1c(O)c3c(c(O)c1C2=O)C[C@@](O)(C(=O)CO)C[C@@H]3O[C@H]1C[C@H](N)[C@H](O)[C@H](C)O1 [DOXORUBICIN] |  | 0.00622 µg/mL (≈ 0.0114 µM) | 0.953 µg/mL (≈ 1.75 µM) |  |  |  | 0.00286 µg/mL (≈ 0.00526 µM) | 0.0287 µg/mL (≈ 0.0528 µM) | 0.0577 µg/mL (≈ 0.106 µM) | 6.1 ng/mL (≈ 0.0112 µM) |
